Measurements published in ChEMBL document CHEMBL1138187, “2-(2-Thienyl)-5,6-dihydroxy-4-carboxypyrimidines as inhibitors of the hepatitis C virus NS5B polymerase: discovery, SAR, modeling, and mutagenesis” (J Med Chem, 2006).

Legend:
[1] = Lipophilicity as measured by LogD at pH 7.4; format: physicochemical; settings: buffer
[2] = molecular target: T1, RNA-directed RNA polymerase (Hepacivirus hominis, UniProt O39930); experiment: Inhibitory activity against HCV 1b BK NS5B deltaC55 RNA polymerase involving magnesium chelation; design: species or system Hepatitis C virus subtype 1b
In short: (§1)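 HCV 1b-BK NS5B∆C55 (residues 1-536) from E. coli BL21(DE3), assayed on a homopolymeric template RNA with either Mg or Mn as the divalent metal ion. IC50 taken under each metal.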

[3] = molecular target: T1, RNA-directed RNA polymerase; experiment: Inhibitory activity against HCV 1b BK NS5B deltaC55 RNA polymerase involving manganese chelation; design: species or system Hepatitis C virus subtype 1b; in short: as §1
[4] = Dissociation constant, pKa of the compound; format: physicochemical
[5] = molecular target: T1, RNA-directed RNA polymerase; experiment: Inhibitory activity against HCV 1b BK NS5B deltaC55 RNA polymerase; design: species or system Hepatitis C virus subtype 1b
In short: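 Purified HCV 1b-BK NS5B∆C55 (residues 1-536) expressed in E. coli BL21(DE3). Polymerase activity read on a homopolymeric template RNA at pH 7.4. IC50 is the average of at least three independent determinations; standard deviations within 30% of the average.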

[6] = molecular target: T1, RNA-directed RNA polymerase; experiment: Inhibitory activity against HCV 1b BK NS5B deltaC21 RNA polymerase; design: species or system Hepatitis C virus subtype 1b
In short: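 HCV 1b-BK NS5B∆C21 (residues 1-570), expressed in E. coli BL21(DE3) and purified; polymerase activity measured on a homopolymeric template RNA; IC50 read-out.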

[7] = molecular target: T1, RNA-directed RNA polymerase; experiment: Inhibitory activity against HCV 1b BK NS5B RNA polymerase; design: species or system Hepatitis C virus subtype 1b
In short: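 Purified HCV 1b-BK NS5B∆C55 (residues 1-536), expressed in E. coli BL21(DE3), assayed with a homopolymeric template RNA at pH 7.4 with Mg as metal ion; IC50 taken as the average of at least three independent determinations.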

[8] = molecular target: T1, RNA-directed RNA polymerase; experiment: Inhibitory activity against HCV 2a BK NS5B deltaC21 RNA polymerase; design: species or system Hepatitis C virus subtype 2a
[9] = molecular target: T1, RNA-directed RNA polymerase; experiment: Inhibitory activity against HCV 3a BK NS5B deltaC21 RNA polymerase
Hepatitis C virus = experiment: Inhibition of subgenomic HCV RNA replication in Huh-7 cells (replicon assay)
[10] = molecular target: RNA-directed RNA polymerase (Hepacivirus hominis, UniProt O39930, DELTAC55/R158M); experiment: Inhibitory activity against HCV 1b BK NS5B deltaC55-R158M mutant RNA polymerase; design: species or system Hepatitis C virus subtype 1b
In short: (§2)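 HCV 1b-BK NS5B∆C55 (residues 1-536) carrying R158M or R158K, expressed in E. coli BL21(DE3) and purified. Polymerase run on a homopolymeric template RNA with UTP as substrate; IC50 and UTP Km measured in duplicate.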

[11] = molecular target: RNA-directed RNA polymerase (Hepacivirus hominis, UniProt O39930, DELTAC55/R158K); experiment: Inhibitory activity against HCV 1b BK NS5B deltaC55-R158K mutant RNA polymerase; design: species or system Hepatitis C virus subtype 1b; in short: as §2
Homo sapiens = species: Homo sapiens; experiment: Percent of unbound ligand in human plasma; format: ADME, organism-based

T1 sequence (O39930 whole entry, the tested form may be a part): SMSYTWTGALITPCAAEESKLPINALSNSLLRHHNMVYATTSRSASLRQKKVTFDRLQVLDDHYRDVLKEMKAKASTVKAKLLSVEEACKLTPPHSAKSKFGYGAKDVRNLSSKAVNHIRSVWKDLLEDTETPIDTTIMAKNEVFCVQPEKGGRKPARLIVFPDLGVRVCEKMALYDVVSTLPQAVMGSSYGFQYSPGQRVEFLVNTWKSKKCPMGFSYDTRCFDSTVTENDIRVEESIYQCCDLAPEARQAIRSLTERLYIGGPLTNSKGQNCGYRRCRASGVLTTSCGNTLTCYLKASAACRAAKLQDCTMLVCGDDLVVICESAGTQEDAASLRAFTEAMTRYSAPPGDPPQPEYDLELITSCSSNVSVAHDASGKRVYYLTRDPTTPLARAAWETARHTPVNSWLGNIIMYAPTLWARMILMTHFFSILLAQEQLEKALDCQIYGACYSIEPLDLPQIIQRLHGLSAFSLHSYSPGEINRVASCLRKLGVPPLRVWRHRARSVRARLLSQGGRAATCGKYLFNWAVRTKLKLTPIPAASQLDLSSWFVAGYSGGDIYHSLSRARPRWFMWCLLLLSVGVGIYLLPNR

| Structure (SMILES) | IC50 [5] | EC50 (Hepatitis C virus) | further results |
| --- | --- | --- | --- |
| O=C(NCc1ccccc1Cl)Nc1ccsc1-c1nc(O)c(O)c(C(=O)O)n1 | 0.15 µM | 9.3 µM | logD [1]: 0.37; IC50 [2]: 0.15 µM; IC50 [3]: 0.036 µM; pKa [4]: 6.6; IC50 [6]: 0.045 µM; IC50 [7]: 0.13 µM; IC50 [8]: 0.044 µM; IC50 [9]: 0.048 µM |
| O=C(O)c1nc(-c2cccs2)nc(O)c1O | – | – | logD [1]: -1.95; IC50 [3]: 0.24 µM; pKa [4]: 7.7; IC50 [10]: 9.3 µM; IC50 [11]: 92 µM |
| O=C(NCc1csc2ccccc12)Nc1ccsc1-c1nc(O)c(O)c(C(=O)O)n1 | 0.22 µM | 30 µM | – |
| O=C(NCc1ccccc1)Nc1ccsc1-c1nc(O)c(O)c(C(=O)O)n1 | 0.23 µM | – | – |
| O=C(Cc1ccccc1Cl)Nc1ccsc1-c1nc(O)c(O)c(C(=O)O)n1 | 0.21 µM | 53.3 µM | – |
| O=C(CCc1ccccc1)Nc1ccsc1-c1nc(O)c(O)c(C(=O)O)n1 | 0.58 µM | > 50 µM | – |
| O=C(Cc1c[nH]c2ccccc12)Nc1ccsc1-c1nc(O)c(O)c(C(=O)O)n1 | 0.2 µM | > 50 µM | – |
| O=C(O)c1nc(-c2cc3ccccc3s2)nc(O)c1O | 11.6 µM | – | – |
| O=C(O)c1nc(C2CCCCC2)nc(O)c1O | > 50 µM | – | IC50 [2]: > 50 µM; IC50 [3]: > 25 µM; pKa [4]: 8.7 |
| Nc1ccsc1-c1nc(C(=O)O)c(O)c(=O)[nH]1 | 1.9 µM | – | – |
| O=C(Nc1ccsc1-c1nc(O)c(O)c(C(=O)O)n1)OCc1ccccc1 | 0.29 µM | – | – |
| CCCCc1nc(C(=O)O)c(O)c(=O)[nH]1 | > 50 µM | – | – |
| O=C(Cc1csc2ccccc12)Nc1ccsc1-c1nc(C(=O)O)c(O)c(=O)[nH]1 | 0.23 µM | > 50 µM | – |
| O=C(O)c1nc(Cc2ccccc2)nc(O)c1O | > 50 µM | – | – |
| O=C(O)c1nc(-c2ccco2)nc(O)c1O | 2.9 µM | – | IC50 [2]: 2.9 µM; IC50 [3]: 0.24 µM; pKa [4]: 7.4 |
| O=C(O)c1nc(-c2sccc2[N+](=O)[O-])n(Cc2ccccc2)c(=O)c1O | 79.3 µM | – | – |
| O=C(Cc1c(-c2ccccc2)[nH]c2ccccc12)Nc1ccsc1-c1nc(C(=O)O)c(O)c(=O)[nH]1 | 0.28 µM | > 50 µM | – |
| O=C(O)c1nc(-c2cnccn2)nc(O)c1O | 5.3 µM | – | – |
| O=C(Nc1ccsc1-c1nc(O)c(O)c(C(=O)O)n1)OCc1c(Cl)cccc1Cl | 0.19 µM | 18.6 µM | – |
| O=C(O)c1nc(-c2ccc([N+](=O)[O-])s2)[nH]c(=O)c1O | 16 µM | – | – |

| Structure (SMILES) | IC50 [5] | EC50 (Hepatitis C virus) | further results |
| --- | --- | --- | --- |
| O=C(Nc1csc(-c2nc(C(=O)O)c(O)c(=O)[nH]2)c1)c1cccs1 | 13.8 µM | – | – |
| O=C(O)c1nc(-c2cc([N+](=O)[O-])cs2)nc(O)c1O | 9.4 µM | – | – |
| C=CCn1c(-c2sccc2[N+](=O)[O-])nc(C(=O)O)c(O)c1=O | 69.3 µM | – | – |
| O=C(Nc1ccsc1-c1nc(O)c(O)c(C(=O)O)n1)OCc1ccccc1Cl | 0.14 µM | 31.5 µM | IC50 [10]: 0.34 µM; IC50 [11]: 0.9 µM |
| O=C(Nc1ccsc1-c1nc(C(=O)O)c(O)c(=O)[nH]1)c1ccccc1 | 0.8 µM | > 50 µM | – |
| Cc1cccc(Cl)c1CNC(=O)Nc1ccsc1-c1nc(O)c(O)c(C(=O)O)n1 | 0.09 µM | 13.6 µM | logD [1]: 0.6; Fu (Homo sapiens): 0.2% |
| Cn1c(-c2cccs2)nc(C(=O)O)c(O)c1=O | 4.2 µM | – | IC50 [3]: 0.46 µM; pKa [4]: 9.1 |
| O=C(Nc1ccsc1-c1nc(C(=O)O)c(O)c(=O)[nH]1)OCc1cccc2ccccc12 | 0.14 µM | 13.6 µM | – |
| Cc1ccsc1-c1nc(O)c(O)c(C(=O)O)n1 | 5.6 µM | – | – |
| O=C(NCCc1ccccc1)Nc1ccsc1-c1nc(O)c(O)c(C(=O)O)n1 | 0.62 µM | > 50 µM | – |
| O=C(Nc1ccsc1-c1nc(C(=O)O)c(O)c(=O)[nH]1)OCCc1ccccc1 | 0.46 µM | > 50 µM | logD [1]: -0.43 |
| O=C(Cc1ccccc1)Nc1ccsc1-c1nc(O)c(O)c(C(=O)O)n1 | 0.38 µM | – | – |
| O=C(Nc1ccccc1)Nc1ccsc1-c1nc(O)c(O)c(C(=O)O)n1 | 0.58 µM | > 50 µM | – |
| O=C(O)c1nc(-c2sccc2[N+](=O)[O-])nc(O)c1O | 0.68 µM | – | IC50 [2]: 0.68 µM; IC50 [3]: 0.065 µM; pKa [4]: 6.9 |
| O=C(O)c1nc(-c2nccs2)nc(O)c1O | 0.76 µM | – | logD [1]: -2.12; IC50 [2]: 0.76 µM; IC50 [3]: 0.21 µM; pKa [4]: 6.9; IC50 [10]: 2.77 µM; IC50 [11]: 16 µM |
| CS(=O)(=O)c1nc(C(=O)O)c(O)c(=O)[nH]1 | 2.4 µM | – | – |
| Cn1c(-c2sccc2[N+](=O)[O-])nc(C(=O)O)c(O)c1=O | 8.7 µM | – | – |
| Cc1ccc(-c2nc(O)c(O)c(C(=O)O)n2)s1 | 48.6 µM | – | – |
| O=C(O)c1nc(-c2ccccc2)nc(O)c1O | – | – | pKa [4]: 8.6 |
| O=C(O)c1nc(-c2sccc2NS(=O)(=O)c2ccc3ccccc3c2)[nH]c(=O)c1O | 1.42 µM | – | – |
